The target of assay [1] is Peroxisome proliferator-activated receptor (Homo sapiens) (UniProt P37231+Q07869+Q03181). Kind of assay: Activation of PPAR in human HepG2 cells at 10 ug/ml after 24 hrs by luciferase reporter gene assay relative to rosiglitazone. The class given is cell-based. The gist of the method: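 HepG2 cells in low-glucose DMEM with 100 U mL-1 streptomycin/penicillin, plated at 1.5 × 10⁴ per well a day before transfection. At 70% confluence they were co-transfected with pPPRE-Luc (firefly) and phRL-TK (renilla). After 24 h the medium was replaced with sample-containing medium, with rosiglitazone as positive control. Dual firefly/renilla luciferase was read after a further 24 h; untransfected cells served as blank.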

For assay [2], the species on record is Rattus norvegicus. As to the kind of experiment: Inhibition of rat intestine alpha-glucosidase using maltose as substrate after 10 mins by spectrometric analysis relative to acarbose. Also noted: concentration or dose not given beside the values. The gist of the method:
(§1)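 Enzyme and sample were preincubated at 37 °C for 10 min. Then 0.1 mol L-1 maltose was added and incubated 10 min at room temperature. The reaction was stopped and OD read at 490 nm. Blank (no enzyme, no sample) and negative (no sample) controls were run alongside.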

Assay [3] is described as follows: Inhibition of rat intestine alpha-glucosidase using maltose as substrate after 10 mins by spectrometric analysis. An outline of the steps:
as §1

In brackets after ≈: the same amount, converted by molar mass.

Peroxisome proliferator-activated receptor (Homo sapiens), sequence (P37231 whole entry, looked up): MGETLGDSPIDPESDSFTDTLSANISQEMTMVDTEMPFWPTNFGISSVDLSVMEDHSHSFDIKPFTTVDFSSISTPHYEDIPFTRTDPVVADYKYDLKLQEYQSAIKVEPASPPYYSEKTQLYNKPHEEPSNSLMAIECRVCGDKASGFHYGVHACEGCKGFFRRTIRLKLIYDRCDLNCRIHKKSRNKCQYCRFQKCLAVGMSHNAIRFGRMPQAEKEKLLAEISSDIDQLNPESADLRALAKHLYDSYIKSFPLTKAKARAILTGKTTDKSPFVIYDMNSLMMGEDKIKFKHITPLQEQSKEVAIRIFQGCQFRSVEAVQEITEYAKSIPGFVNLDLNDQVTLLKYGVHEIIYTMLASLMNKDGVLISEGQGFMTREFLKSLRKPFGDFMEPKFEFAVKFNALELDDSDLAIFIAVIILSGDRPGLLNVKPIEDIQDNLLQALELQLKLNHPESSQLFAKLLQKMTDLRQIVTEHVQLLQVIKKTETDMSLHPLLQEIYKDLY
Peroxisome proliferator-activated receptor (Homo sapiens), sequence (Q03181 whole entry, looked up): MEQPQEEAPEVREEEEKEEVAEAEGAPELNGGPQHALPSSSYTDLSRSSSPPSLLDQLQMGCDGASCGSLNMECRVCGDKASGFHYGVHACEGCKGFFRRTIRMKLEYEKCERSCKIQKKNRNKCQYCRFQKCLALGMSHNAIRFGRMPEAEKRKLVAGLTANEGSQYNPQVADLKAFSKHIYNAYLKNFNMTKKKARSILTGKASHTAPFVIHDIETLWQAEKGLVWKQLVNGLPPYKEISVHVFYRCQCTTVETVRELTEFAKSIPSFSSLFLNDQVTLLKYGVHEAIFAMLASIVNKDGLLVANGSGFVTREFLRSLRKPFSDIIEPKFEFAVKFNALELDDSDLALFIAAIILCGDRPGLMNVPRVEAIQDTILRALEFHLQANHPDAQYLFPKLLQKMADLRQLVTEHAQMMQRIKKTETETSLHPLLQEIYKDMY
Peroxisome proliferator-activated receptor (Homo sapiens), sequence (Q07869 whole entry, looked up): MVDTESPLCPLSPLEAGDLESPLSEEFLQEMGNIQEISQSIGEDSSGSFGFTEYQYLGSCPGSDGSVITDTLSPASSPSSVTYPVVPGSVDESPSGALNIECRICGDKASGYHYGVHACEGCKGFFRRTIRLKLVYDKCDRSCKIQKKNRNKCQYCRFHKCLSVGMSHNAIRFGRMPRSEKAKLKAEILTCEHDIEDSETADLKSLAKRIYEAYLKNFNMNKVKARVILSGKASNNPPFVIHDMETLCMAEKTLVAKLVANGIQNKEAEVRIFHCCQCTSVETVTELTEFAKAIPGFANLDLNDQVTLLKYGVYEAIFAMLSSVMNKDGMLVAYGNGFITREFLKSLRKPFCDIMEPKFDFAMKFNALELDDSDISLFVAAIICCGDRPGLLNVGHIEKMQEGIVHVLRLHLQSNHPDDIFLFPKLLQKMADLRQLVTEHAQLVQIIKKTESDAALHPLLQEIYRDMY

What is called inhibition is the change of the read-out against control, counted positive when it falls. On to `COc1ccc2cc(CCC(=O)CC(Nc3ccc(S(=O)(=O)Nc4cc(C)on4)cc3)c3ccc(Cl)cc3)ccc2c1` (stereo not drawn), for which the Activity in assay [1] was 3.92%. Moreover, the inhibition in assay [2] is 44.2%.
In the same order, the values of `COc1ccc2cc(CCC(=O)CC(Nc3ccc(S(=O)(=O)Nc4cc(C)on4)cc3)c3ccc(O)cc3)ccc2c1` (stereo not drawn) are 13.8% and 7.07%.
In the same order, the values of `COc1ccc2cc(CCC(=O)CC(Nc3ccc(S(=O)(=O)Nc4cc(C)on4)cc3)c3cccc(F)c3)ccc2c1` (stereo not drawn) are 36.7% and 24.7%.
Take `CCCCOc1ccc(C(CC(=O)CCc2ccc3cc(OC)ccc3c2)Nc2ccc(S(N)(=O)=O)cc2)cc1` (stereo not drawn): in assay [1], the Activity came to 18%. Besides, the inhibition in assay [2] is -4.69%.
In the same order, the values of `COc1ccc2cc(CCC(=O)CC(Nc3ccc(S(=O)(=O)Nc4cc(C)on4)cc3)c3ccc(Cl)cc3Cl)ccc2c1` (stereo not drawn) are 64.5% and 20.3%.
As for `COc1ccc2cc(CCC(=O)CC(Nc3cc(C)on3)c3ccc([N+](=O)[O-])cc3)ccc2c1` (stereo not drawn), in assay [1], the Activity came to 4.18%. Also, in assay [2], the inhibition turned out to be 24.6%.
In the case of `COc1ccc2cc(CCC(=O)CC(Nc3cc(C)on3)c3cccc(Cl)c3)ccc2c1` (stereo not drawn), the Activity in assay [1] is 4.86%. Also, in assay [2], the inhibition was 26.3%.
In the same order, the values of `COc1ccc2cc(CCC(=O)CC(Nc3ccc(S(N)(=O)=O)cc3)c3ccc(Cl)c(Cl)c3)ccc2c1` (stereo not drawn) are 45.8% and 34.8%.
On to `COc1ccc2cc(CCC(=O)CC(Nc3ccc(S(=O)(=O)Nc4cc(C)on4)cc3)c3cccc(Cl)c3)ccc2c1` (stereo not drawn), for which the Activity in assay [1] worked out at 19.6%. The inhibition in assay [2] came to 47.1%.
`COc1ccc2cc(CCC(=O)CC(Nc3ccc(S(N)(=O)=O)cc3)c3ccco3)ccc2c1` (stereo not drawn) gave an Activity in assay [1] of 6.64%. In addition, the inhibition in assay [2] was 46.8%.
As for `COc1ccc2cc(CCC(=O)CC(Nc3ccc(S(N)(=O)=O)cc3)c3cccc([N+](=O)[O-])c3)ccc2c1` (stereo not drawn), in assay [1], the Activity amounted to 14.8%. The inhibition in assay [2] stood at 32.7%.
In the same order, the values of `COc1ccc2cc(CCC(=O)CC(Nc3cc(C)on3)c3ccc(Cl)cc3Cl)ccc2c1` (stereo not drawn) are 11.5% and 13%.
In the same order, the values of `COc1ccc2cc(CCC(=O)CC(Nc3cc(C)on3)c3ccc(Cl)c(Cl)c3)ccc2c1` (stereo not drawn) are 5.37% and 22.3%.
In the same order, the values of `COc1ccc2cc(CCC(=O)CC(Nc3cc(C)on3)c3cccc(F)c3)ccc2c1` (stereo not drawn) are 30.1% and 13.3%.
`COc1ccc2cc(CCC(=O)CC(Nc3cc(C)on3)c3ccc(C)cc3)ccc2c1` (stereo not drawn) yielded an Activity in assay [1] of 11.5%. In assay [2], the inhibition turned out to be 7.23%.
In the same order, the values of `CCCCOc1ccc(C(CC(=O)CCc2ccc3cc(OC)ccc3c2)Nc2ccc(S(=O)(=O)Nc3cc(C)on3)cc2)cc1` (stereo not drawn) are 83.3% and 14.3%.
In the same order, the values of `COc1ccc2cc(CCC(=O)CC(Nc3ccc(S(=O)(=O)Nc4cc(C)on4)cc3)c3ccc(Cl)c(Cl)c3)ccc2c1` (stereo not drawn) are 22.4% and 53.7%.
In the same order, the values of `COc1ccc2cc(CCC(=O)CC(Nc3cc(C)on3)c3ccc4c(c3)OCO4)ccc2c1` (stereo not drawn) are 12.6% and 0.35%.
For `COc1ccc(C(CC(=O)CCc2ccc3cc(OC)ccc3c2)Nc2ccc(S(=O)(=O)Nc3cc(C)on3)cc2)cc1` (stereo not drawn), in assay [1], the Activity amounted to 48.4%. Besides, the inhibition in assay [2] came out at 50.8%.
In the same order, the values of `COc1cccc(C(CC(=O)CCc2ccc3cc(OC)ccc3c2)Nc2ccc(S(=O)(=O)Nc3cc(C)on3)cc2)c1` (stereo not drawn) are 78.2% and 12.7%.
In the case of `COc1ccc2cc(CCC(=O)CC(Nc3cc(C)on3)c3ccc(Cl)cc3)ccc2c1` (stereo not drawn), the Activity in assay [1] amounted to 6.32%. The inhibition in assay [2] was 26.3%.
In general, IC50 refers to the concentration needed to halve the response being measured. With `COc1ccc2cc(CCC(=O)CC(Nc3ccc(S(=O)(=O)Nc4cc(C)on4)cc3)c3cccc(C)c3)ccc2c1` (stereo not drawn), the IC50 in assay [3] was 3.24 µg/mL (≈ 5.55 µM). For the same compound, the Activity in assay [1] is 68.4%. For the same compound, the inhibition in assay [2] came to 70.5%.
In turn, `COc1ccc2cc(CCC(=O)CC(Nc3cc(C)on3)c3ccc(O)cc3)ccc2c1` (stereo not drawn) registered an Activity in assay [1] of 5.3%. Moreover, the inhibition in assay [2] is 21.4%.
`COc1ccc(C(CC(=O)CCc2ccc3cc(OC)ccc3c2)Nc2cc(C)on2)cc1` (stereo not drawn) gave an Activity in assay [1] of 3.13%. For the same compound, in assay [2], the inhibition was determined as 10.8%.
The compound `COc1ccc2cc(CCC(=O)CC(Nc3ccc(S(N)(=O)=O)cc3)c3cccc(Cl)c3)ccc2c1` (stereo not drawn) displayed an Activity in assay [1] of 58.7%. The inhibition in assay [2] was determined as 40.8%.
On to `COc1ccc2cc(CCC(=O)CC(Nc3ccc(S(N)(=O)=O)cc3)c3ccccc3)ccc2c1` (stereo not drawn), for which the Activity in assay [1] worked out at 61%. Also, the inhibition in assay [2] amounted to 41.7%.
As for `COc1ccc2cc(CCC(=O)CC(Nc3ccc(S(=O)(=O)Nc4cc(C)on4)cc3)c3ccc(C)cc3)ccc2c1` (stereo not drawn), the Activity in assay [1] worked out at 58.5%. Besides, the inhibition in assay [2] came to 15.8%.
In the same order, the values of `COc1ccc2cc(CCC(=O)CC(Nc3ccc(S(=O)(=O)Nc4cc(C)on4)cc3)c3cccc([N+](=O)[O-])c3)ccc2c1` (stereo not drawn) are 81.8% and 41.6%.
In the same order, the values of `COc1cccc(C(CC(=O)CCc2ccc3cc(OC)ccc3c2)Nc2cc(C)on2)c1` (stereo not drawn) are 41.6% and 15.8%.
As to `COc1ccc2cc(CCC(=O)CC(Nc3ccc(S(N)(=O)=O)cc3)c3cccc(C)c3)ccc2c1` (stereo not drawn), the Activity in assay [1] amounted to 57.3%. The inhibition in assay [2] stood at 14.1%.
Regarding `COc1ccc2cc(CCC(=O)CC(Nc3ccc(S(N)(=O)=O)cc3)c3ccc4cc(OC)ccc4c3)ccc2c1` (stereo not drawn), in assay [1], the Activity worked out at 19.1%. Also, the inhibition in assay [2] was 6.39%.
In the same order, the values of `COc1ccc2cc(CCC(=O)CC(Nc3ccc(S(=O)(=O)Nc4cc(C)on4)cc3)c3ccccc3)ccc2c1` (stereo not drawn) are 17.8% and 14.9%.
In the same order, the values of `COc1ccc2cc(CCC(=O)CC(Nc3cc(C)on3)c3cccc([N+](=O)[O-])c3)ccc2c1` (stereo not drawn) are 9.11% and 24.4%.
As for `COc1cccc(C(CC(=O)CCc2ccc3cc(OC)ccc3c2)Nc2ccc(S(N)(=O)=O)cc2)c1` (stereo not drawn), the Activity in assay [1] was found to be 60.3%. In assay [2], the inhibition worked out at 15.7%.
Regarding `COc1ccc2cc(CCC(=O)CC(Nc3ccc(S(=O)(=O)Nc4cc(C)on4)cc3)c3ccc4c(c3)OCO4)ccc2c1` (stereo not drawn), the Activity in assay [1] is 43%. Also, the inhibition in assay [2] was determined as 19.2%.
`COc1ccc2cc(CCC(=O)CC(Nc3cc(C)on3)c3ccccc3)ccc2c1` (stereo not drawn): the Activity in assay [1] is 5.83%. For the same compound, the inhibition in assay [2] worked out at 7.36%.
Compound `COc1ccc2cc(CCC(=O)CC(Nc3cc(C)on3)c3ccc(Br)cc3)ccc2c1` (stereo not drawn) displayed an Activity in assay [1] of 2.87%. Also, the inhibition in assay [2] was determined as 1.42%.
In the same order, the values of `COc1ccc2cc(CCC(=O)CC(Nc3ccc(S(N)(=O)=O)cc3)c3ccc4c(c3)OCO4)ccc2c1` (stereo not drawn) are 9.87% and -4.32%.
In the same order, the values of `COc1ccc2cc(CCC(=O)CC(Nc3ccc(S(N)(=O)=O)cc3)c3ccc([N+](=O)[O-])cc3)ccc2c1` (stereo not drawn) are 46.8% and 31.6%.
In the same order, the values of `CCCCOc1ccc(C(CC(=O)CCc2ccc3cc(OC)ccc3c2)Nc2cc(C)on2)cc1` (stereo not drawn) are 6.33% and 11%.
In turn, `COc1ccc2cc(CCC(=O)CC(Nc3cc(C)on3)c3cccc(C)c3)ccc2c1` (stereo not drawn) returned an Activity in assay [1] of 12.7%. Moreover, the inhibition in assay [2] worked out at 10.2%.

The values are drawn from ChEMBL document CHEMBL1955714, “Synthesis and antidiabetic performance of β-amino ketone containing nabumetone moiety” (Bioorg Med Chem, 2012).
